# ChEMBL document CHEMBL3045505, “Antifungal activity of strawberry fruit volatile compounds against Colletotrichum acutatum” (2007)
# Active and inactive are the calls of the source. The calls are words filed in the database; no cut-off is given here.
# Columns and labels:
# Colletotrichum acutatum [1] = experiment: Antifungal activity against Colletotrichum acutatum assessed as inhibition of microcyclic conidiation at 25 degC measured after 4 to 24 hr; assay type: functional
# Method in brief: (§1)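 C. acutatum CECT 20240 conidia (PDA, 25 °C, continuous light, 7 days) as a 100 µL droplet of 5 × 10^5 conidia mL-1 on Parafilm-covered slides in sealed Petri dishes. Volatile applied to filter paper in the vapour phase at ≥4 doses, 0.13–1351.35 µL L-1, with water control. Incubated at 25 °C and scored microscopically at 4 and 24 h. Five dishes per dose, experiment run twice.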
# Colletotrichum acutatum [2] = experiment: Antifungal activity against Colletotrichum acutatum assessed as inhibition of pore appressorial formation at 25 degC measured after 4 to 24 hr; assay type: functional; method in brief: as §1
# Colletotrichum acutatum [3] = experiment: Antifungal activity against Colletotrichum acutatum assessed as inhibition of appressorium pigmentation at 25 degC measured after 4 to 24 hr; assay type: functional; method in brief: as §1
# Colletotrichum acutatum [4] = experiment: Antifungal activity against Colletotrichum acutatum assessed as inhibition of appressorium formation at 25 degC measured after 4 to 24 hr; assay type: functional; method in brief: as §1
# Colletotrichum acutatum [5] = experiment: Antifungal activity against Colletotrichum acutatum assessed as inhibition of germination at 25 degC measured after 4 to 24 hr; assay type: functional; method in brief: as §1
# Colletotrichum acutatum [6] = experiment: Antifungal activity against Colletotrichum acutatum assessed as inhibition of mycelial growth at 25 degC measured after 8 days; assay type: functional
# Method in brief: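 A 5 mm PDA mycelial disc was placed in a sealed 74 mL dish holding 20 mL PDA. Volatile on filter paper under the lid at ≥6 doses, 33.78–1351.35 µL L-1, with extra doses for some compounds; water control. Colony diameter read after 8 days at 25 °C; five dishes per dose, run twice. MID, ID95 and ID50 from probit regression on log dose.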
# Colletotrichum acutatum [7] = experiment: Antifungal activity against Colletotrichum acutatum assessed as high disorganization of cell components at 33.78 ul/L by transmission electrol microscopy; assay type: functional, organism-based
# Colletotrichum acutatum [8] = experiment: Antifungal activity against Colletotrichum acutatum assessed as disruption of cell wall at 33.78 ul/L by transmission electrol microscopy; assay type: functional, organism-based
# Colletotrichum acutatum [9] = experiment: Antifungal activity against Colletotrichum acutatum assessed as disruption of plasma membrane at 33.78 ul/L by transmission electrol microscopy; assay type: functional, organism-based
# Colletotrichum acutatum [10] = experiment: Antifungal activity against Colletotrichum acutatum inoculated in strawberry fruits assessed as fruit damaging at >=20 ul/L measured after 7 days; assay type: functional
# Method in brief: (§2)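 Strawberry fruits (cv. Camarosa) at commercial maturity inoculated with 10^6 conidia mL-1. Filter paper carrying 4, 5, 10, 20 or 50 µL L-1 volatile placed next to the fruit; inoculated untreated fruit as control. Kept at 25 °C under continuous light; damage rated at 7 days (0 = intact, 1 = covered with mycelia). Eight replicates, mean ± SE.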
# Colletotrichum acutatum [11] = experiment: Antifungal activity against Colletotrichum acutatum inoculated in strawberry fruits assessed as fruit damaging at 10 ul/L measured after 7 days; assay type: functional; method in brief: as §2
# Colletotrichum acutatum [12] = experiment: Antifungal activity against Colletotrichum acutatum inoculated in strawberry fruits assessed as fruit damaging at 5 ul/L measured after 7 days; assay type: functional, organism-based; method in brief: as §2
# Colletotrichum acutatum [13] = experiment: Antifungal activity against Colletotrichum acutatum inoculated in strawberry fruits assessed as fruit damaging at 4 ul/L measured after 7 days; assay type: functional, organism-based; method in brief: as §2
Structure (SMILES),MID (Colletotrichum acutatum [1]),MID (Colletotrichum acutatum [2]),MID (Colletotrichum acutatum [3]),MID (Colletotrichum acutatum [4]),MID (Colletotrichum acutatum [5]),ID50 (Colletotrichum acutatum [6]),ID95 (Colletotrichum acutatum [6]),MID (Colletotrichum acutatum [6]),Activity (Colletotrichum acutatum [7]),Activity (Colletotrichum acutatum [8]),Activity (Colletotrichum acutatum [9]),Activity (Colletotrichum acutatum [10]),Activity (Colletotrichum acutatum [11]),Activity (Colletotrichum acutatum [12]),Activity (Colletotrichum acutatum [13])
CCC/C=C/CO,135.13 uL/L,33.78 uL/L,33.78 uL/L,33.78 uL/L,135.13 uL/L,151.76 uL/L,253.78 uL/L,268.92 uL/L,–,–,–,–,–,–,–
CCC/C=C/C=O,6.76 uL/L,1.35 uL/L,1.35 uL/L,6.76 uL/L,6.76 uL/L,26.89 uL/L,32.97 uL/L,33.65 uL/L,Active,Active,Active,100%,87.5%,inactive,inactive
CCC/C=C/COC(C)=O,337.84 uL/L,135.13 uL/L,135.13 uL/L,337.84 uL/L,337.84 uL/L,221.62 uL/L,584.86 uL/L,651.35 uL/L,–,–,–,–,–,–,–
CCCCCCO [1-HEXANOL],337.84 uL/L,33.78 uL/L,33.78 uL/L,337.84 uL/L,337.84 uL/L,151.35 uL/L,255.14 uL/L,270.27 uL/L,–,–,–,–,–,–,–
CC/C=C\CCOC(C)=O [(Z)-hex-3-en-1-yl acetate],337.84 uL/L,135.13 uL/L,135.13 uL/L,337.84 uL/L,337.84 uL/L,503.11 uL/L,2063.11 uL/L,2476.35 uL/L,–,–,–,–,–,–,–
CC/C=C\CCO [CIS-3-HEXENOL],337.84 uL/L,135.13 uL/L,135.13 uL/L,337.84 uL/L,337.84 uL/L,230.14 uL/L,595 uL/L,640.54 uL/L,–,–,–,–,–,–,–
CCCCCC=O [HEXANAL],33.78 uL/L,6.76 uL/L,6.76 uL/L,33.78 uL/L,33.78 uL/L,151.35 uL/L,256.49 uL/L,272.16 uL/L,–,–,–,–,–,–,–
CCCCCCOC(C)=O [HEXYL ACETATE],1351.35 uL/L,337.84 uL/L,337.84 uL/L,1351.35 uL/L,1351.35 uL/L,718.65 uL/L,5100.41 uL/L,6441.89 uL/L,–,–,–,–,–,–,–
